Data from ChEMBL document CHEMBL4396881, “Improved Th17 Selectivity of α-Galactosylceramide via Noncovalent Interactions with Diether Moiety” (ACS Med Chem Lett, 2019).
Calls of active or inactive are those of the source.

Key:
Format in all cases: functional
Mus musculus [1] = species: Mus musculus; assay: Stimulation of cytokine secretion in C57BL/6 mouse HMNCs assessed as increase in IL-2 secretion at 25 nM measured after 24 hrs by ELISA
How it was run: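 Mouse hepatic mononuclear cells were exposed to the α-GalCer analogues. IL-2 secretion was read 24 h after treatment. Results were expressed as relative activity, mean ± SEM, from n = 3 biological replicates.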

Mus musculus [2] = species: Mus musculus; assay: Stimulation of cytokine secretion in C57BL/6 mouse HMNCs assessed as increase in IL-4 secretion at 25 nM measured after 72 hrs by ELISA
Mus musculus [3] = species: Mus musculus; assay: Stimulation of cytokine secretion in C57BL/6 mouse HMNCs assessed as increase in IL-17 secretion at 25 nM measured after 72 hrs by ELISA
Mus musculus [4] = species: Mus musculus; assay: Stimulation of cytokine secretion in C57BL/6 mouse HMNCs assessed as increase in IFN gamma secretion at 25 nM measured after 72 hrs by ELISA
Mus musculus [5] = species: Mus musculus; assay: Stimulation of cytokine secretion in C57BL/6 mouse HMNCs assessed as increase in IL-17 secretion measured after 72 hrs by ELISA
Mus musculus [6] = species: Mus musculus; assay: Stimulation of cytokine secretion in C57BL/6 mouse HMNCs assessed as increase in IL-17 secretion at 5 to 125 nM measured after 72 hrs by ELISA
Mus musculus [7] = species: Mus musculus; assay: Antiinflammatory activity in C57BL/6 mouse HMNCs assessed as reduction in IL-17 secretion at 5 to 125 nM

Measured: Activity

CCCCCCCCCCCCCC[C@@H](O)[C@@H](O)[C@H](CO[C@H]1O[C@H](CO)[C@H](O)[C@H](O)[C@H]1O)NC(=O)CCCCCCCCCCCCCCCCOCCCCCOCC
active: Mus musculus [1] | Mus musculus [2] | Mus musculus [3] | Mus musculus [4]

CCCCCCCCCCCCCC[C@@H](O)[C@@H](O)[C@H](CO[C@H]1O[C@H](CO)[C@H](O)[C@H](O)[C@H]1O)NC(=O)CCCCCCCCCCCOCCCCCCCCCOCCC
active: Mus musculus [1] | Mus musculus [2] | Mus musculus [3] | Mus musculus [4]

CCCCCCCCCCCCCC[C@@H](O)[C@@H](O)[C@H](CO[C@H]1O[C@H](CO)[C@H](O)[C@H](O)[C@H]1O)NC(=O)CCCCCCCCCCCOCCCCCCCCCCOCC
active: Mus musculus [1] | Mus musculus [2] | Mus musculus [3] | Mus musculus [4] | Mus musculus [5] Dose-dependent effect

CCCCCCCCCCCCCC[C@@H](O)[C@@H](O)[C@H](CO[C@H]1O[C@H](CO)[C@H](O)[C@H](O)[C@H]1O)NC(=O)CCCCCCCCCCCCOCCCCCCCCCOCC
active: Mus musculus [1] | Mus musculus [2] | Mus musculus [3] | Mus musculus [4] | Mus musculus [5] Dose-dependent effect

CCCCCCCCCCCCCC[C@@H](O)[C@@H](O)[C@H](CO[C@H]1O[C@H](CO)[C@H](O)[C@H](O)[C@H]1O)NC(=O)CCCCCCCCCCCCCCCCOCCCCOCCC
not listed: Mus musculus [5]
active: all other assays above

CCCCCCCCCCCCCC[C@@H](O)[C@@H](O)[C@H](CO[C@H]1O[C@H](CO)[C@H](O)[C@H](O)[C@H]1O)NC(=O)CCCCCCCCCCCCCCOCCCCCCCOCC
active: Mus musculus [1] | Mus musculus [2] | Mus musculus [3] | Mus musculus [4]

CCCCCCCCCCCCCC[C@@H](O)[C@@H](O)[C@H](CO[C@H]1O[C@H](CO)[C@H](O)[C@H](O)[C@H]1O)NC(=O)CCCCCCCCCCCCCCOCCCCCCOCCC
active: Mus musculus [1] | Mus musculus [2] | Mus musculus [3] | Mus musculus [4]

CCCCCCCCCCCCCC[C@@H](O)[C@@H](O)[C@H](CO[C@H]1O[C@H](CO)[C@H](O)[C@H](O)[C@H]1O)NC(=O)CCCCCCCCCCCCOCCCCCCCCOCCC
active: Mus musculus [1] | Mus musculus [2] | Mus musculus [3] | Mus musculus [4]

CCCCCCCCCCCCCCCCCCCCCCCCCC(=O)N[C@@H](CO[C@H]1O[C@H](CO)[C@H](O)[C@H](O)[C@H]1O)[C@H](O)[C@H](O)CCCCCCCCCCCCCC
active: Mus musculus [2] | Mus musculus [4]
